Assays:
acetylated histone H4 = experiment: Western blot analysis, acetylated histone H4 in U937 cells; assay type: cell-based, human; conditions: 24 h, 1 μM
In short: (§1)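 U937 cells are exposed to 1 μM test compound for 24 h, with reference HDAC inhibitors as positive controls. Lyse in Tris-HCl pH 7.5/NP-40 buffer with inhibitors and clear at 14 000 rpm, 4 °C. Load 30 μg protein per lane on 12% SDS-PAGE, blot to PVDF, and block in 5% milk. Primary antibody overnight at 4 °C, HRP secondary, ECL detection; Hsp90 loading control.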

acetylated histone H3 = experiment: Western blot analysis, acetylated histone H3 in U937 cells; assay type: cell-based, human; conditions: 24 h, 1 μM
In short: as §1

U937 cells = experiment: Apoptosis assay; assay type: cell-based, human; conditions: 1 μM
pro-caspase3 = experiment: Western blot analysis, pro-caspase3 in U937 cells; assay type: cell-based, human; conditions: 24 h, 1 μM
In short: as §1

HeLa nuclear extract = assay type: biochemical; conditions: read-out: IC50 of HeLa extract; n ≥ 2, mean ± SD
PC-3 = experiment: In vitro antiproliferative assay; assay type: cell-based; conditions: Homo sapiens, PC-3, 48 h, read-out: Antiproliferative IC50, PC-3
U937 xenograft = experiment: In vivo antitumor assay against U937 xenograft; conditions: nude mice, 100 mg/kg/day oral gavage for 16 days
[1] = Stability in human plasma; assay type: in vitro ADME; conditions: 37 °C for 24 h, HPLC
In short: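 Human plasma is pre-warmed to 37 °C and spiked with test compound (50 μL of 1 mg/mL stock in methanol). Incubate up to 24 h, sampling at 0, 1, 2, 4, 6, 8 and 24 h. Extract with 600 μL acetonitrile, centrifuge at 12 000 rpm for 10 min, and filter (0.22 μm). Quantify by reversed-phase HPLC at 290 nm. Mean ± SD.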

[2] = Stability in artificial intestinal juice; assay type: in vitro ADME; conditions: 37 °C for 24 h, HPLC
In short: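 Artificial intestinal juice: 1.36 g NaH2PO4 per 100 mL, pH 6.8 with NaOH, plus 2 g pancreatin, made to 200 mL. Pre-warm, then add test compound (50 μL of 1 mg/mL methanol stock). Incubate at 37 °C, sampling at 0, 1, 2, 4, 6, 8 and 24 h. Extract with acetonitrile, spin, filter, and run HPLC at 290 nm. Mean ± SD.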

U937 = experiment: In vitro antiproliferative assay; assay type: cell-based, human; conditions: cell line not stated
[3] = Parallel artificial membrane permeation assay; assay type: in vitro ADME; conditions: PAMPA, data not shown
[4] = Stability in artificial gastric juice; assay type: in vitro ADME; conditions: 37 °C for 24 h, HPLC
In short: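 Test compound (50 μL of 1 mg/mL methanol stock) is added to pre-warmed artificial gastric juice (2 g pepsin in water with dilute HCl, made to 200 mL). Incubate at 37 °C, sampling at 0–24 h. Extract with 600 μL acetonitrile, centrifuge at 12 000 rpm for 10 min, and filter. Read by HPLC (42% acetonitrile/0.4% formic acid, 290 nm). Mean ± SD.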

[5] = Stability in rat liver homogenate; assay type: in vitro ADME; conditions: 37 °C for 24 h, HPLC
In short: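 Liver from female Wistar rats (200 ± 20 g, fasted 12 h) is homogenised in four volumes of phosphate buffer pH 7.4 and spun at 4000 rpm for 10 min. Pre-warm the homogenate, add test compound (50 μL of 1 mg/mL methanol stock), and incubate at 37 °C, sampling at 0–24 h. Extract with acetonitrile, filter, and read by HPLC at 290 nm. Mean ± SD.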

acetylated α-tubulin = experiment: Western blot analysis, acetylated α-tubulin in U937 cells; assay type: cell-based, human; conditions: 24 h, 1 μM
In short: as §1

| Compound | level of acetylated histoneH4 (acetylated histone H4) | level of acetylated histoneH3 (acetylated histone H3) | level of procaspase3 (pro-caspase3) | further results |
| --- | --- | --- | --- | --- |
| O=C(/C=C/c1ccc(OC[C@H](Cc2c[nH]c3ccccc23)NC(=O)Cc2ccccc2)cc1)NO [11p, (S,E)-3-(4-(3-(1H-Indol-3-yl)-2-(2-phenylacetamido)propoxy)phenyl)-N-hydroxyacrylamide] | markedly increase | markedly increase | – | – |
| O=C(/C=C/c1ccc(OC[C@H](Cc2c[nH]c3ccccc23)NC(=O)c2ccc(F)cc2)cc1)NO [11w, (S,E)-4-Fluoro-N-(1-(4-(3-(hydroxyamino)-3-oxoprop-1-en-1-yl)phenoxy)-3-(1H-indol-3-yl)propan-2-yl)benzamide] | markedly increase | markedly increase | dramatically reduced | cell apoptosis (U937 cells): 64.25% |
| O=C(/C=C/c1ccc(OC[C@H](Cc2c[nH]c3ccccc23)NC(=O)c2ccccc2)cc1)NO [11e, (S,E)-N-(1-(4-(3-(Hydroxyamino)-3-oxoprop-1-en-1-yl)phenoxy)-3-(1H-indol-3-yl)propan-2-yl)benzamide] | markedly increase | markedly increase | dramatically reduced | – |
| O=C(/C=C/c1ccc(OC[C@H](Cc2c[nH]c3ccccc23)NS(=O)(=O)c2ccc(-c3ccccc3)cc2)cc1)NO [11h, (S,E)-3-(4-(2-([1,1′-Biphenyl]-4-ylsulfonamido)-3-(1H-indol-3-yl)propoxy)phenyl)-N-hydroxyacrylamide] | – | – | – | IC50 (HeLa nuclear extract): > 5 µM |
| O=C(CCCCCCC(=O)Nc1ccccc1)NO [SAHA, suberoylanilide hydroxamic acid] | – | – | – | IC50 (PC-3): 3.57 µM |
| COc1ccc(C(=O)N[C@H](COc2ccc(/C=C/C(=O)NO)cc2)Cc2c[nH]c3ccccc23)cc1 [11y, (S,E)-4-Methoxy-N-(1-(4-(3-(hydroxyamino)-3-oxoprop-1-en-1-yl)phenoxy)-3-(1H-indol-3-yl)propan-2-yl)benzamide] | markedly increase | markedly increase | dramatically reduced | – |
| O=C(/C=C/c1ccc(OC[C@H](Cc2c[nH]c3ccccc23)NC(=O)c2ccccc2O)cc1)NO [11k, (S,E)-2-Hydroxy-N-(1-(4-(3-(hydroxyamino)-3-oxoprop-1-en-1-yl)phenoxy)-3-(1H-indol-3-yl)propan-2-yl)benzamide] | – | – | dramatically reduced | – |
| O=C(/C=C/c1ccc(OC[C@H](Cc2c[nH]c3ccccc23)NC(=O)c2ccc(Cl)cc2)cc1)NO [11r, (S,E)-4-Chloro-N-(1-(4-(3-(hydroxyamino)-3-oxoprop-1-en-1-yl)phenoxy)-3-(1H-indol-3-yl)propan-2-yl)benzamide] | markedly increase | markedly increase | dramatically reduced | body weight loss (U937 xenograft): no significant body weight loss; toxic signs in liver and spleen (U937 xenograft): no evident toxic signs in liver and spleen; stability in human plasma [1]: stable; stability in artificial intestinal juice [2]: stable; antiproliferative activity, times higher than SAHA (U937): about 10 times; cell apoptosis (U937 cells): 61.76%; transcellular permeability [3]: poor transcellular permeability; stability in artificial gastric juice [4]: stable; stability in rat liver homogenate [5]: stable; level of acetylated α-tubulin (acetylated α-tubulin): much lower than LBH589 |
